According to ChEMBL document CHEMBL1122501, “Potential antiatherosclerotic agents. 2. (Aralkylamino)- and (alkylamino) benzoic acid analogues of cetaben” (1983):
Values belong to the molecule of their own block, whether it stands above or below them.

Key:
[1] = system: Rattus norvegicus; assay: In vivo Sterol lowering activity at dose as 0.01 % of the diet; type: functional
Outline: (§1)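 Male CFE or CD-1 Sprague-Dawley rats, 140-150 g; 8 per control group, 4 per test group. Compound mixed into ground chow (w/w) via MeOH-CHCl3 (1:3) solution, solvent evaporated; controls got solvent-treated chow. Fed ad libitum 5 days, food intake monitored, killed fed and bled. Serum sterols and triglycerides by adapted autoanalyzer methods; mean percent of control, Student's t test.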

[2] = system: Rattus norvegicus; assay: In vivo triglyceride lowering activity, dosed at 0.01 % of the diet.; type: functional; outline: as §1
[3] = system: Rattus norvegicus; assay: In vivo triglyceride lowering activity, dosed at 0.03 % of the diet; type: functional; outline: as §1
[4] = target: T1, Sterol O-acyltransferase 1 (Rattus norvegicus) (UniProt O70536); assay: In vitro inhibitory activity against acyl coenzyme A:cholesterol acyltransferase (ACAT); set-up: concentration or dose not given beside the values; conditions: concentration not given here
T1 sequence (whole entry): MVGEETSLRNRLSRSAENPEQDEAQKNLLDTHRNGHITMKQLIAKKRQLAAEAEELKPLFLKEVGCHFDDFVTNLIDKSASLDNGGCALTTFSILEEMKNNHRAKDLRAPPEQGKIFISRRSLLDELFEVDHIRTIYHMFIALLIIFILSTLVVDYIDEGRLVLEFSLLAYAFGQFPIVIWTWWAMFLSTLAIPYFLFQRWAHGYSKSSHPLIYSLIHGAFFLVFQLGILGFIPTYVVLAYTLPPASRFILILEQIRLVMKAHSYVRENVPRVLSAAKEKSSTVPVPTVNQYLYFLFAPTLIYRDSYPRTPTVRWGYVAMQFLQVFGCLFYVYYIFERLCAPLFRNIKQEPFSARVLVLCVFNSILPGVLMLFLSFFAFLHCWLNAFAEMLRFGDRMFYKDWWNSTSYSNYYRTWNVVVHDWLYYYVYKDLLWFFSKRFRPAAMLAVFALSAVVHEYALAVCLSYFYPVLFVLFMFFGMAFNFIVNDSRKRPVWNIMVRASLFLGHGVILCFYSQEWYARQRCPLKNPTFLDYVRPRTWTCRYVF
Outline: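 ACAT enzyme from rat adrenal homogenate in 0.2 M KH2PO4 buffer pH 7.4, 1000g 15 min 5 °C supernatant (microsomal fraction). Supernatant + BSA (50 mg/mL) + compound at final 5.2 μg/mL + buffer preincubated 10 min 37 °C; [14C]oleoyl-CoA (0.4 μCi) added, 30 min 37 °C. Lipids extracted, TLC; cholesteryl ester zone counted. Mean % inhibition vs no-compound control; Student's t test.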

[5] = system: Rattus norvegicus; assay: In vivo Sterol lowering activity at dose as 0.03 % of the diet; type: functional; outline: as §1
[6] = system: Rattus norvegicus; assay: In vivo triglyceride lowering activity dosed at 0.10 % of the diet; type: functional; outline: as §1
[7] = system: Rattus norvegicus; assay: In vivo Sterol lowering activity at dose as 0.10 % of the diet.; type: functional; outline: as §1
[8] = system: Rattus norvegicus; assay: In vivo Triglyceride lowering activity at dose as 0.01 % of the diet; type: functional; outline: as §1
[9] = system: Rattus norvegicus; assay: In vivo sterol lowering activity dosed at 0.10 % of the diet; type: functional; outline: as §1
[10] = system: Rattus norvegicus; assay: In vivo Triglyceride lowering activity at dose as 0.025 % of the diet; type: functional; outline: as §1
[11] = system: Rattus norvegicus; assay: In vivo Sterol lowering activity at dose as 0.025 % of the diet; type: functional; outline: as §1
[12] = system: Rattus norvegicus; assay: In vivo Sterol lowering activity at dose as 0.05 % of the diet; type: functional; outline: as §1
[13] = system: Rattus norvegicus; assay: In vivo triglyceride lowering activity dosed at 0.05 % of the diet; type: functional; outline: as §1
[14] = system: Rattus norvegicus; assay: In vivo Sterol lowering activity at dose as 0.03 % of the diet.; type: functional; outline: as §1
[15] = system: Rattus norvegicus; assay: In vivo triglyceride lowering activity, dosed at 0.10 % of the diet.; type: functional; outline: as §1
[16] = system: Rattus norvegicus; assay: In vivo Triglyceride lowering activity at dose as 0.03 % of the diet.; type: functional; outline: as §1

Structure (SMILES): O=C(O)c1ccc(NC/C=C/c2ccccc2)cc1
- Diet [1]: 86%
- Diet [2]: 85%
- serum triglycerides, percent of control [3]: 43%
- inhibition [4]: 0%
- Diet [5]: 70%
- serum triglycerides, percent of control [6]: 44%
- serum sterol, percent of control [7]: 96%

Structure (SMILES): CCCCCCCCCCCCNc1ccc(C(=O)[O-])cc1.[Na+]
- Diet [1]: 89%
- serum triglycerides, percent of control [3]: <56%
- Diet [5]: 92%
- Diet [8]: <72%
- serum triglycerides, percent of control [6]: <34%
- serum sterol, percent of control [9]: 88%

Structure (SMILES): CCCCCCCCCCCCCCCCCCCNc1ccc(C(=O)[O-])cc1.[Na+]
- Diet [1]: 93%
- serum triglycerides, percent of control [3]: 99%
- Diet [5]: 98%
- Diet [8]: 102%
- serum triglycerides, percent of control [6]: <70%
- serum sterol, percent of control [9]: 98%

Structure (SMILES): CCCCCCCCCC/C=C/CCCNc1ccc(C(=O)[O-])cc1.[Na+]
- Diet [1]: 86%
- serum triglycerides, percent of control [3]: 117%
- Diet [5]: 93%
- Diet [8]: 112%
- serum triglycerides, percent of control [6]: <63%
- serum sterol, percent of control [9]: <82%

Structure (SMILES): CCCCCCCCCCCCCCCCCCNc1ccc(C(=O)[O-])cc1.[Na+]
- Diet [1]: <84%
- serum triglycerides, percent of control [3]: <76%
- Diet [5]: 86%
- Diet [8]: 90%
- serum triglycerides, percent of control [6]: <52%
- serum sterol, percent of control [9]: 79%

Structure (SMILES): O=C(O)c1ccc(NCCCc2ccccc2F)cc1
- Diet [1]: 87%
- serum triglycerides, percent of control [3]: 55%
- inhibition [4]: 58%
- serum sterol level, percent of control [14]: 85%
- Diet [8]: 58%
- serum triglycerides, percent of control [6]: 52%
- serum sterol, percent of control [7]: 81%

Structure (SMILES): CCCCCCCCCCCCCCCCNc1ccc(C(=O)O)cc1 [CETABEN]
- Diet [1]: <72%
- serum triglycerides, percent of control [3]: <45%
- Diet [5]: <71%
- Diet [8]: <71%
- serum triglycerides, percent of control [6]: <31%
- serum sterol, percent of control [9]: <54%

Structure (SMILES): CCCCCCCCCCCCCCCCNc1ccc(C(=O)[O-])cc1.[Na+] [CETABEN SODIUM]
- Diet [1]: 90%
- serum triglycerides, percent of control [3]: <60%
- Diet [5]: <76%
- Diet [8]: <75%
- serum triglycerides, percent of control [6]: <41%
- serum sterol, percent of control [9]: <60%

Structure (SMILES): CCCCCCCCCC/C=C/CCCNc1ccc(C(=O)OCC)cc1
- Diet [10]: 90%
- Diet [11]: <86%
- Diet [12]: 94%
- inhibition [4]: < 40%
- serum triglycerides, percent of control [6]: 83%
- serum sterol, percent of control [9]: <86%
- Diet [13]: 77%

Structure (SMILES): CCCCCCCCCCCCCNc1ccc(C(=O)[O-])cc1.[Na+]
- Diet [1]: 110%
- serum triglycerides, percent of control [3]: 70%
- Diet [5]: 90%
- Diet [8]: <60%
- serum triglycerides, percent of control [6]: <62%
- serum sterol, percent of control [9]: <76%

Structure (SMILES): O=C(O)c1ccc(NCCCc2ccccc2)cc1
- Diet [10]: 64%
- Diet [11]: 81%
- Diet [12]: 75%
- inhibition [4]: 18%
- serum triglycerides, percent of control [6]: 68%
- serum sterol, percent of control [9]: 81%
- Diet [13]: 51%

Continued, in another order:

- inhibition [4]: < 56%
Structure (SMILES): CCCCCCCCCCCCCCCNc1ccc(C(=O)O)cc1
- Diet [10]: 72%
- Diet [11]: 90%
- Diet [12]: 86%
- serum triglycerides, percent of control [6]: <60%
- serum sterol, percent of control [9]: <79%
- Diet [13]: 80%

- inhibition [4]: < 53%
Structure (SMILES): O=C(O)c1ccc(NCCCCCCCCCC/C=C/c2cccs2)cc1
- Diet [1]: <84%
- serum triglycerides, percent of control [3]: <59%
- Diet [5]: <83%
- Diet [8]: 69%
- serum triglycerides, percent of control [6]: <41%
- serum sterol, percent of control [9]: <73%

- inhibition [4]: < 63%
Structure (SMILES): CCOC(=O)c1ccc(NCCCCCCCCCCc2ccccc2)cc1
- Diet [1]: 100%
- serum triglycerides, percent of control [3]: <58%
- Diet [5]: <84%
- Diet [8]: 77%
- serum triglycerides, percent of control [6]: <77%
- serum sterol, percent of control [9]: <89%

- inhibition [4]: < 57%
Structure (SMILES): O=C(O)c1ccc(NCCCCCCCCCCCCc2cccs2)cc1
- Diet [1]: 85%
- serum triglycerides, percent of control [3]: <50%
- Diet [5]: <81%
- Diet [8]: <59%
- serum triglycerides, percent of control [6]: <42%
- serum sterol, percent of control [9]: <70%

- inhibition [4]: 22%
Structure (SMILES): O=C(O)c1ccc(NCCCCCCc2ccc(Cl)cc2)cc1
- Diet [1]: 81%
- Diet [2]: 61%
- serum triglycerides, percent of control [3]: 65%
- Diet [5]: 78%
- serum triglycerides, percent of control [6]: 43%
- serum sterol, percent of control [7]: 82%

- inhibition [4]: < 34%
Structure (SMILES): CCCCCCCCCCCCCCCCNc1cccc(C(=O)O)c1
- Diet [10]: 98%
- Diet [11]: 100%
- Diet [12]: 100%
- serum triglycerides, percent of control [6]: 81%
- serum sterol, percent of control [9]: 93%
- Diet [13]: 92%

- inhibition [4]: 29%
Structure (SMILES): O=C(O)c1ccc(NCCCc2cccc(Cl)c2)cc1
- Diet [1]: 82%
- serum triglycerides, percent of control [3]: 48%
- serum sterol level, percent of control [14]: 90%
- Diet [8]: 64%
- serum triglycerides, percent of control [6]: 55%
- serum sterol, percent of control [7]: 85%

- inhibition [4]: < 34%
Structure (SMILES): CCCCCCCCCCCCCCCCCNc1ccc(C(=O)O)cc1
- Diet [10]: 80%
- Diet [11]: <87%
- Diet [12]: <86%
- serum triglycerides, percent of control [6]: <57%
- serum sterol, percent of control [9]: 87%
- Diet [13]: 77%

- inhibition [4]: < 19%
Structure (SMILES): CCCCCCCCCCc1ccc(CNc2ccc(C(=O)OCC)cc2)cc1
- Diet [10]: 82%
- Diet [11]: 90%
- Diet [12]: 95%
- serum triglycerides, percent of control [6]: 94%
- serum sterol, percent of control [9]: 99%
- Diet [13]: <69%

- inhibition [4]: < 24%
Structure (SMILES): CCCCCCCCNc1ccc(C(=O)O)cc1
- Diet [10]: 91%
- Diet [11]: 101%
- Diet [12]: 97%
- serum triglycerides, percent of control [6]: <67%
- serum sterol, percent of control [9]: 90%
- Diet [13]: 88%

- inhibition [4]: < 35%
Structure (SMILES): CCCCCCCCCCOc1ccc(CNc2ccc(C(=O)O)cc2)cc1
- Diet [10]: <54%
- Diet [11]: 97%
- Diet [12]: <90%
- serum triglycerides, percent of control [6]: <37%
- serum sterol, percent of control [9]: <82%
- Diet [13]: <51%

- inhibition [4]: 26%
Structure (SMILES): CCOC(=O)c1ccc(NC(=O)CCc2ccc(OC)cc2)cc1
- Diet [15]: 105%
- Diet [1]: 80%
- Diet [2]: 98%
- Diet [16]: 89%
- serum sterol level, percent of control [14]: 85%
- serum sterol, percent of control [7]: 98%

- inhibition [4]: 8%
Structure (SMILES): CCCCCCCCCCCCCCCCNc1ccc(C(=O)OCC)cc1
- Diet [10]: <70%
- Diet [11]: 109%
- Diet [12]: 103%
- serum triglycerides, percent of control [6]: <69%
- serum sterol, percent of control [9]: 98%
- Diet [13]: <54%

- inhibition [4]: 40%
Structure (SMILES): O=C(CCCCC(=O)c1ccc(Cl)cc1)Nc1ccc(C(=O)O)cc1
- Diet [1]: 82%
- Diet [2]: 94%
- Diet [16]: 70%
- serum sterol level, percent of control [14]: 94%
- serum triglycerides, percent of control [6]: 56%
- serum sterol, percent of control [7]: 97%

- inhibition [4]: < 50%
Structure (SMILES): C=CCCCCCCCC/C=C/CCCNc1ccc(C(=O)OCC)cc1
- Diet [10]: 90%
- Diet [11]: <87%
- Diet [12]: <85%
- serum triglycerides, percent of control [6]: 64%
- serum sterol, percent of control [9]: <85%
- Diet [13]: 76%
